Measured values of several laboratories.
Each line is one published result; the experiments were not run side by side.
Mode: inhibitor
EGFR L858R/T790M: Epidermal growth factor receptor (EGFR, Homo sapiens, UniProt P00533, L858R/T790M)
EGFR: Epidermal growth factor receptor (EGFR, Homo sapiens, UniProt P00533)
EGFR L858R: Epidermal growth factor receptor (EGFR, Homo sapiens, UniProt P00533, L858R)

Structure (SMILES) | target | read-out | method | cells | tested at | inhibition [%]
C=C(Cl)C(=O)Nc1cc(Nc2nc(N3CCc4sccc4C3)c3sccc3n2)c(OC)cc1N(C)CCN(C)C | EGFR L858R/T790M | enzyme activity | ELISA |  | 0.1 µM | 90.3
CNc1cc(Oc2cc(C(=O)Nc3cc(N4CCN(C)CC4)cc(C(F)(F)F)c3)ccc2C)ncn1 | EGFR | target engagement in cells | chemoproteomics | Huh-7 | 1 µM | -15.5
CSc1nc(C)c(-c2ccnc(Nc3ccc(N4CCOCC4)cc3)c2)[nH]1 | EGFR | cell-free assay |  |  | 10 µM | 56.6
CS(=O)(=O)Nc1cccc(-c2csc(NC(=O)CSc3nc4nccnc4c(=O)n3CCc3ccccc3)n2)c1 | EGFR | enzyme activity |  |  | 10 µM | -1
CN1CC(Oc2cnc(C#N)cc2-c2ccn3nc(NC(=O)C4CC4)cc3c2)C1 | EGFR | enzyme activity |  |  | 1 µM | -1
COc1cc(-c2cc(-c3ccc(N4CCNCC4)cc3)cnc2N)cc(OC)c1OC | Epidermal growth factor receptor (EGFR, Homo sapiens, UniProt P00533, T790M) | enzyme activity |  |  | 0.1 µM | 2
COc1cc2ncnc(Nc3ccc(Oc4ccccc4)cc3C)c2cc1OC | EGFR L858R | enzyme activity |  |  | 1 µM | 64
C=CC(=O)Nc1cc(Nc2nccc(Nc3cc(Cl)c(F)cc3C(C)(C)O)n2)c(OC)cc1N1CC[C@@H](N(C)C)C1 | EGFR L858R/T790M | enzyme activity |  |  | 1 µM | 99
C=C(Cl)C(=O)Nc1cc(Nc2nc(N3CCSCC3)c3sccc3n2)c(OC)cc1N(C)CCN(C)C | EGFR L858R/T790M | enzyme activity | ELISA |  | 0.1 µM | 50.2
COc1cc2c(Nc3cccc(OCCn4ccnc4[N+](=O)[O-])c3)ncnc2cc1OCCCN1CCOCC1 | EGFR | enzyme activity | FRET |  | 1 µM | 24
CN(C)C1CCN(CC#Cc2nn(C3CCCC3)c3nc(NCc4ccccc4)ncc23)C1 (stereo not shown) | EGFR | enzyme activity | FRET |  | 1 µM | 7
O=C(CSc1nc2nccnc2c(=O)n1CCc1ccccc1)Nc1nccs1 | EGFR | enzyme activity |  |  | 10 µM | -2
COc1cc(N(C)CCN(C)C)c(NC(=O)C=C(C)C)cc1Nc1nc(N2CCc3sccc3C2)c2sccc2n1 | EGFR L858R/T790M | enzyme activity | ELISA |  | 0.1 µM | 19.5
COc1cc2ncnc(Nc3ccc(Oc4ccccc4)c(C)c3C)c2cc1OC | Epidermal growth factor receptor (EGFR, Homo sapiens, UniProt P00533, L861Q) | enzyme activity |  |  | 1 µM | 86
COc1cc(N(C)CCN(C)C)c(NC(=O)C=C(C)C)cc1Nc1nc(Nc2cnn(C)c2)c2sccc2n1 | EGFR L858R/T790M | enzyme activity | ELISA |  | 0.1 µM | 25.1
CC/C(=N\NC(=O)NCc1cccc(O)c1)c1ccc(O)c(C)c1O | EGFR L858R | enzyme activity |  |  | 0.1 µM | 0.5
C=CC(=O)Nc1cc(Nc2nc(N3CCc4sccc4C3)c3sccc3n2)c(OC)cc1N1CCN(C)CC1 | EGFR L858R/T790M | enzyme activity | ELISA |  | 0.1 µM | 25.6
COc1cc2ncnc(Nc3cccc(OCCn4ccnc4[N+](=O)[O-])c3)c2cc1OCCCN1CCOCC1 | EGFR | enzyme activity | FRET |  | 1 µM | 30
CCC(=O)Nc1cc(Nc2nc(N3CCc4sccc4C3)c3cccnc3n2)c(OC)cc1N1CCN(CCO)CC1 | EGFR L858R/T790M | enzyme activity | ELISA |  | 0.1 µM | 30.3
CNCc1ccc(-c2cc(-c3nc(-c4ccc(S(=O)(=O)C(C)C)cc4)cnc3N)on2)cc1 | EGFR | enzyme activity |  |  | 2 µM | 0
C=C(Cl)C(=O)Nc1cc(Nc2nc(N3CCCC3)c3sccc3n2)c(OC)cc1N(C)CCN(C)C | EGFR L858R/T790M | enzyme activity | ELISA |  | 0.1 µM | 12.7
CCCS(=O)(=O)Nc1ccc(F)c(C(=O)c2c[nH]c3ncc(-c4ccc(Cl)cc4)cc23)c1F | EGFR | enzyme activity |  |  | 1 µM | < 10
